Measurements taken from PubChem BioAssay AID624096 (The Scripps Research Institute Molecular Screening Center, 2012).
Values joined by “and” are separate entries in the source; they are usually repeats but may differ in a detail not shown here. Identical values can stand only once. Active and inactive are the calls of the source.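 How the source made its calls: active means compound needing at most 10 µM to cut the imipenem dose that stops bacterial growth fourfold; inactive means the rest.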

Columns and labels:
[1] = growth inhibition synergy, Acinetobacter plus imipenem – strain YMC07/8/B3323, clinical isolate, powder samples, late-stage follow-up (AID 624096); conditions: VIM-2 Acinetobacter YMC07/8/B3323 growth with imipenem, OD590; measured here: max imipenem potentiation fold; stronger effect = higher value
Outline: (§1)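 Assay system: Acinetobacter cells in broth microdilution / Also added: imipenem in two-fold serial dilutions along plate columns / Dosing: test compound in two-fold serial dilutions along rows, checkerboard / Times: growth of at least 18 h, aerobic, 37 °C / Technique: OD590 turbidity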

[2] = tested on: VIM-2 Acinetobacter YMC07/8/B3323 growth with imipenem, OD590; experiment: as above
Outline: as §1

SMILES | MIC [2] | fold potentiation [1]
O=C(CN1C(=O)/C(=C/c2c(Cl)ccc(Cl)c2Cl)SC1=S)N1CCN(c2ccccc2Cl)CC1 | > 50 µM (inactive) | –
CN1CCN(NC(=O)[C@H](Cc2ccccc2)N2C(=O)/C(=C/c3c(Cl)cccc3Cl)SC2=S)CC1 | > 25 µM (inactive) | 8
O=C(CN1C(=O)/C(=C/c2c(Cl)ccc(Cl)c2Cl)SC1=S)NCc1ccccn1 | 1.56 µM | 16 and 32
O=C(O)CN1C(=O)/C(=C/c2c(F)cccc2Cl)SC1=S | > 50 µM (inactive) | 2
O=C(O)CN1C(=O)/C(=C/c2c(F)c(F)c(F)c(F)c2F)SC1=S | > 50 µM (inactive) | 2
O=C(O)CN1C(=O)/C(=C/c2c(Cl)cccc2Cl)SC1=S | 12.5 µM (inactive) | 16
O=C(CN1C(=O)/C(=C/c2c(Cl)ccc(Cl)c2Cl)SC1=S)NN1CCCCC1 | 3.12 µM | 16
O=C(CN1C(=O)/C(=C/c2c(Cl)cccc2Cl)SC1=S)Nc1cc([N+](=O)[O-])ccc1O | > 50 µM (inactive) | –
O=C(O)CN1C(=O)/C(=C/c2ccc(F)cc2)SC1=S | > 50 µM (inactive) | –
CCN(CC)OC(=O)CN1C(=O)/C(=C/c2c(Cl)cccc2Cl)SC1=S | 12.5 µM (inactive) | 8
O=C(O)CN1C(=O)/C(=C/c2c(F)cccc2F)SC1=S | > 50 µM (inactive) | 2
O=C(O)CN1C(=O)/C(=C/c2ccc(Cl)cc2)SC1=S | > 50 µM (inactive) | 2
CN1CCN(NC(=O)C(Cc2ccc(Cl)cc2)N2C(=O)/C(=C/c3c(Cl)ccc(Cl)c3Cl)SC2=S)CC1 (stereo unspecified) | 1.56 µM | 32
O=C(CN1C(=O)/C(=C/c2c(Cl)cccc2Cl)SC1=S)NN1CCCCC1 | 3.12 µM | 16
O=C(CN1C(=O)/C(=C/c2c(Cl)cccc2Cl)SC1=S)Nc1cccnc1 | 6.25 µM | 16
O=C(CN1C(=O)/C(=C/c2c(Cl)cccc2Cl)SC1=S)NCc1ccccn1 | 6.25 µM | 16
O=C(O)CN1C(=O)/C(=C/c2c(Cl)ccc(Cl)c2Cl)SC1=S | 6.25 µM | 16
O=C(O)CN1C(=O)/C(=C/c2ccccc2Br)SC1=S | > 50 µM (inactive) | 2

SMILES | MIC [2] | fold potentiation [1]
C[N+]1(OS(C)(=O)=O)CCN(NC(=O)CN2C(=O)/C(=C/c3c(Cl)ccc(Cl)c3Cl)SC2=S)CC1 | 0.195 µM | 32
CCOC(=O)/C=C1\SC(=S)N(CC(=O)O)C1=O | > 50 µM (inactive) | –
CN1CCN(NC(=O)C(Cc2ccccc2)N2C(=O)/C(=C/c3c(Cl)ccc(Cl)c3Cl)SC2=S)CC1 (stereo unspecified) | 1.56 µM | 32
Cc1ccc(S(=O)(=O)N2CCN(NC(=O)CN3C(=O)/C(=C/c4c(Cl)cccc4Cl)SC3=S)CC2)cc1 | > 25 µM (inactive) | –
O=C(O)CN1C(=O)/C(=C/c2c(F)cccc2Br)SC1=S | > 50 µM (inactive) | 2
O=C(O)CN1C(=O)/C(=C/c2ccc3ccccc3n2)SC1=S | > 50 µM (inactive) | –
Cc1cc(C)n(NC(=O)CN2C(=O)/C(=C/c3c(Cl)cccc3Cl)SC2=S)c(=O)c1 | 1.56 µM | 32
O=C(CN1C(=O)/C(=C/c2c(Cl)cccc2Cl)SC1=S)NN1CCN(C(=O)c2ccccc2)CC1 | 3.12 µM | 16
O=C(CN1C(=O)/C(=C/c2c(Cl)cccc2Cl)SC1=S)NCc1ccncc1 | 6.25 µM | 16
CC(C)(C)OC(=O)N1CCN(C(=O)CN2C(=O)/C(=C/c3c(Cl)ccc(Cl)c3Cl)SC2=S)CC1 | 6.25 µM | 16
O=C(O)CN1C(=O)/C(=C/c2ccc([N+](=O)[O-])cc2)SC1=S | > 50 µM (inactive) | 2
O=C(O)CN1C(=O)/C(=C/c2c(C(F)(F)F)ccc(Cl)c2Cl)SC1=S | 6.25 µM | 16
O=C(O)CN1C(=O)/C(=C/c2c(F)cccc2C(F)(F)F)SC1=S | > 25 µM (inactive) | 2
O=C(CN1C(=O)/C(=C/c2c(Cl)cccc2Cl)SC1=S)NN1CCN(Cc2ccccc2)CC1 | 3.12 µM | –
O=C(CN1C(=O)/C(=C/c2c(Cl)cccc2Cl)SC1=S)NN1CCNCC1 | 3.12 µM | 16
O=C(O)CN1C(=O)/C(=C/c2c(Cl)ccc(C(F)(F)F)c2Cl)SC1=S | 6.25 µM | 8
O=C(CN1C(=O)/C(=C/c2c(Cl)cccc2Cl)SC1=S)NN1CCN(S(=O)(=O)c2ccc(Cl)cc2)CC1 | > 50 µM (inactive) | 2
O=C(O)CN1C(=O)/C(=C/c2cccnc2)SC1=S | > 50 µM (inactive) | –

The next lines start with results.

MIC [2] | SMILES | fold potentiation [1]
1.56 µM | CC(C)C(C(=O)NN1CCN(C)CC1)N1C(=O)/C(=C/c2c(Cl)ccc(Cl)c2Cl)SC1=S (stereo unspecified) | 32
> 50 µM (inactive) | CN1CCN(NC(=O)CN2C(=O)/C(=C/c3ccc([N+](=O)[O-])cc3)SC2=S)CC1 | –
3.12 µM | CN1CCN(NC(=O)CN2C(=O)/C(=C/c3c(F)cccc3C(F)(F)F)SC2=S)CC1 | 2
3.12 µM | CN1CCN(NC(=O)CN2C(=O)/C(=C/c3c(Cl)ccc(C(F)(F)F)c3Cl)SC2=S)CC1 | 16
0.781 µM | CC(C)(C)OC(=O)N1CCN(NC(=O)CN2C(=O)/C(=C/c3c(Cl)ccc(Cl)c3Cl)SC2=S)CC1 | 16
> 50 µM (inactive) | Cc1cc(C)c(/C=C2\SC(=S)N(CC(=O)O)C2=O)c(C)c1 | –
6.25 µM | CC(=O)N1CCN(NC(=O)CN2C(=O)/C(=C/c3c(Cl)cccc3Cl)SC2=S)CC1 | 32
> 50 µM (inactive) | CCOC(=O)/C=C1\SC(=S)N(CC(=O)NN2CCN(C)CC2)C1=O | 2
3.12 µM and 6.25 µM | CN1CCN(NC(=O)CN2C(=O)/C(=C/c3c(Cl)cccc3Cl)SC2=S)CC1 | 32
6.25 µM | CN1CCN(C(=O)CN2C(=O)/C(=C/c3c(Cl)cccc3Cl)SC2=S)CC1 | 16
> 25 µM (inactive) | Cc1cc(C)c(/C=C2\SC(=S)N(CC(=O)NN3CCN(C)CC3)C2=O)c(C)c1 | 4
1.56 µM and 0.781 µM | CN1CCN(C(=O)CN2C(=O)/C(=C/c3c(Cl)ccc(Cl)c3Cl)SC2=S)CC1 | 16 and 32
> 50 µM (inactive) | CN1CCN(NC(=O)CN2C(=O)/C(=C/c3ccc(Cl)cc3)SC2=S)CC1 | –
> 25 µM (inactive) | CN1CCN(NC(=O)CN2C(=O)/C(=C/c3c(F)cccc3F)SC2=S)CC1 | 4
0.781 µM | O=C(CN1C(=O)/C(=C/c2c(Cl)ccc(Cl)c2Cl)SC1=S)NN1CCNCC1 | 32
3.12 µM | CN1CCN(NC(=O)CN2C(=O)/C(=C/c3c(F)cccc3Cl)SC2=S)CC1 | 32
> 50 µM (inactive) | CN1CCN(NC(=O)CN2C(=O)/C(=C/c3ccccc3Br)SC2=S)CC1 | 4
> 50 µM (inactive) | CN1CCN(NC(=O)CN2C(=O)/C(=C/c3c(F)c(F)c(F)c(F)c3F)SC2=S)CC1 | 2
3.12 µM | CC(C)(C)OC(=O)N1CCN(NC(=O)CN2C(=O)/C(=C/c3c(Cl)cccc3Cl)SC2=S)CC1 | 16
> 50 µM (inactive) | CN1CCN(NC(=O)CN2C(=O)/C(=C/c3c(F)cccc3Br)SC2=S)CC1 | 2
> 50 µM (inactive) | CN1CCN(NC(=O)CN2C(=O)/C(=C/c3ccc(F)cc3)SC2=S)CC1 | –
> 50 µM (inactive) | CN1CCN(NC(=O)CN2C(=O)/C(=C/c3cccnc3)SC2=S)CC1 | 4
6.25 µM | CC(C)N1CCN(NC(=O)CN2C(=O)/C(=C/c3c(Cl)cccc3Cl)SC2=S)CC1 | 32
3.12 µM | CN1CCN(NC(=O)CN2C(=O)/C(=C/c3c(C(F)(F)F)ccc(Cl)c3Cl)SC2=S)CC1 | 32
> 50 µM (inactive) | CN1CCN(NC(=O)CN2C(=O)/C(=C/c3ccc4ccccc4n3)SC2=S)CC1 | –
0.781 µM and 1.56 µM and 0.391 µM | CN1CCN(NC(=O)CN2C(=O)/C(=C/c3c(Cl)ccc(Cl)c3Cl)SC2=S)CC1 | 32 and 16
